Results published in ChEMBL document CHEMBL1208679, “Synthesis and evaluation of a new series of Neuropeptide S receptor antagonists” (Bioorg Med Chem Lett, 2010).
Calls of active or inactive are those of the source. The rule behind the calls is not given here.

How the values were obtained:
[1] = target: T1, Neuropeptide S receptor (Homo sapiens, UniProt Q6W5P4); assay: Antagonist activity at human recombinant NPS receptor expressed in CHOK1 cells assessed as inhibition of NPS-induced calcium mobilization by FLIPR assay; assay type: functional, cell-based, CHO-K1
T1 sequence (Q6W5P4 whole entry): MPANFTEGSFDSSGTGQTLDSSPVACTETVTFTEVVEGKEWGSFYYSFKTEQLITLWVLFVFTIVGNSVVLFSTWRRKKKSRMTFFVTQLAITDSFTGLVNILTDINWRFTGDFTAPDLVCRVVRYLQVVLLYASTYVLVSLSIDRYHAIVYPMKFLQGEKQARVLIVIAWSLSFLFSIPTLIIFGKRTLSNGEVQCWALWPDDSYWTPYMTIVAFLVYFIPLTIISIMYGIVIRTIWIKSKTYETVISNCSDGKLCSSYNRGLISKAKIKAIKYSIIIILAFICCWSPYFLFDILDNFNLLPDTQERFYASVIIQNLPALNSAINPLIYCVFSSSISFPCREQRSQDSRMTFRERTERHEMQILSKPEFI
How it was run: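 Dual-sequence FLIPR Ca2+ mobilization in CHOK1 cells expressing recombinant NPSR, plated 24 h before the run. Fluo4AM dye loaded 1 h at 37 °C, 5% CO2. Cells incubated with titrated compound for 4 min, then an EC80 of human NPS added and read for another 4 min. Inhibition calculated against NPS-stimulated control wells. IC50 from 4-parameter logistic fits, averaged over at least two experiments.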

[2] = target: T2, MDR1 (ABCB1, P-glycoprotein) (Homo sapiens, UniProt P08183); assay: (§1) Permeability of the compound assessed as MDR1-passive permeability by cell based assay; settings: not told; read-out: permeability
T2 sequence (P08183 whole entry): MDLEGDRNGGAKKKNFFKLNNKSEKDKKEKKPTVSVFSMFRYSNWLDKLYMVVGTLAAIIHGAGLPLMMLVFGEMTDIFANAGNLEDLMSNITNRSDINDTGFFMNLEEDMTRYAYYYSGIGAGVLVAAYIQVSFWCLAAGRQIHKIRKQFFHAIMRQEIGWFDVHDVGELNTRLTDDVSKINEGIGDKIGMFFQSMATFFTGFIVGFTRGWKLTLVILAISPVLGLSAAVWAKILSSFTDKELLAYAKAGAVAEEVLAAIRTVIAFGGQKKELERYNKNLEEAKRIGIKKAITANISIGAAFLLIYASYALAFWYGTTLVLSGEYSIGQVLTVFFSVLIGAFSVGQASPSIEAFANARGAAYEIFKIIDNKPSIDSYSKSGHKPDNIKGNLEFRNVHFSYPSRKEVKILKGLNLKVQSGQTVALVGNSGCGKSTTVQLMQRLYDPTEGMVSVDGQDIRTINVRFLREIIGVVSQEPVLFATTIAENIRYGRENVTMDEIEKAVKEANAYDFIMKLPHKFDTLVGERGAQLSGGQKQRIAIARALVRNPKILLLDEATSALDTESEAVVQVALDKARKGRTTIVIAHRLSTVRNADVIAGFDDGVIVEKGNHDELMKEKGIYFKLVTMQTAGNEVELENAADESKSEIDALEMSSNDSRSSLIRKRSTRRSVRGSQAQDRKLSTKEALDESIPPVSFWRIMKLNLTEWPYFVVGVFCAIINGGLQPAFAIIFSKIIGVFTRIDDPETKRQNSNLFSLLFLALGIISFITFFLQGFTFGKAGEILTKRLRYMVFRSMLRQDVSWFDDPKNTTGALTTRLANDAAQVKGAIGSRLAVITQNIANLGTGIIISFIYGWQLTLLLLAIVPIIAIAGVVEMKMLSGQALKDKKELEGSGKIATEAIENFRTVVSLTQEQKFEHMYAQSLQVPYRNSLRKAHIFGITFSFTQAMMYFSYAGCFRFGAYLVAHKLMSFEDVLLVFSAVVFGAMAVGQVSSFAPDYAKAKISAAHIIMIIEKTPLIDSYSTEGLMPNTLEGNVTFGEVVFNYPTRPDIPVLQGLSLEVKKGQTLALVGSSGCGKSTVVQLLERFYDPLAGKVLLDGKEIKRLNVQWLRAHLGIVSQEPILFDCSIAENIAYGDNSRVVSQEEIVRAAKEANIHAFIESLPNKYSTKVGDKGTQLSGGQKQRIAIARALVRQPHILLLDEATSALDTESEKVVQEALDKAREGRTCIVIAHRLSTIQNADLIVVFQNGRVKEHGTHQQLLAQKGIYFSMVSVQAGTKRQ
How it was run: (§2)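 Passive permeability expressed as Papp in 10^-6 cm/s.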

[3] = target: T2, MDR1 (ABCB1, P-glycoprotein); assay: Permeability of the compound assessed as MDR1-mediated directional transport ratio by cell based assay; settings: not told
How it was run: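 MDR1 directional transport ratio, calculated as (B to A)/(A to B). Average of three experiments.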

[4] = Protein binding in human plasma; settings: read-out: PPB (converted)
[5] = tested on: Rattus norvegicus; assay: Ex vivo receptor occupancy in ip dosed rat brain superior coliculus assessed inhibition of [125I]NPS binding after 30 mins; assay type: functional, organism-based
How it was run: (§3)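 Compound given 30 mg/kg ip in 25% HPB cyclodextrin. Brain taken 30 min after dosing (n = 4 rats, 2–3 sections/rat). Tissue sections incubated with 0.5 nM 125I-hNPS for 30 min, with 2 µM unlabeled hNPS defining nonspecific binding. Mean percent occupancy in AON, DEN or SC relative to vehicle was plotted against plasma compound concentration, with IC50 from nonlinear regression.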

[6] = tested on: Rattus norvegicus; assay: Ex vivo receptor occupancy in ip dosed rat brain anterior olfactory nucleus assessed inhibition of [125I]NPS binding after 30 mins; assay type: functional, organism-based; how it was run: as §3
[7] = tested on: Rattus norvegicus; assay: Ex vivo receptor occupancy in ip dosed rat brain dorsal endopiriform nucleus assessed inhibition of [125I]NPS binding after 30 mins; assay type: functional, organism-based; how it was run: as §3
[8] = tested on: Rattus norvegicus; assay: Ex vivo receptor occupancy of NPS receptor in rat brain superior coliculus at 30 mg/kg, ip after 30 mins; assay type: functional, organism-based; design: dose 30 mg/kg; how it was run: as §3
[9] = tested on: Rattus norvegicus; assay: Ex vivo receptor occupancy of NPS receptor in rat brain anterior olfactory nucleus at 30 mg/kg, ip after 30 mins; assay type: functional, organism-based; design: dose 30 mg/kg; how it was run: as §3
[10] = tested on: Rattus norvegicus; assay: Ex vivo receptor occupancy of NPS receptor in rat brain dorsal endopiriform nucleus at 30 mg/kg, ip after 30 mins; assay type: functional, organism-based; design: dose 30 mg/kg; how it was run: as §3
[11] = target: T3, Neuropeptide S receptor (Rattus norvegicus, UniProt P0C0L6); assay: Displacement of [3H]quinolinone from rat NPS receptor
T3 sequence (P0C0L6 whole entry): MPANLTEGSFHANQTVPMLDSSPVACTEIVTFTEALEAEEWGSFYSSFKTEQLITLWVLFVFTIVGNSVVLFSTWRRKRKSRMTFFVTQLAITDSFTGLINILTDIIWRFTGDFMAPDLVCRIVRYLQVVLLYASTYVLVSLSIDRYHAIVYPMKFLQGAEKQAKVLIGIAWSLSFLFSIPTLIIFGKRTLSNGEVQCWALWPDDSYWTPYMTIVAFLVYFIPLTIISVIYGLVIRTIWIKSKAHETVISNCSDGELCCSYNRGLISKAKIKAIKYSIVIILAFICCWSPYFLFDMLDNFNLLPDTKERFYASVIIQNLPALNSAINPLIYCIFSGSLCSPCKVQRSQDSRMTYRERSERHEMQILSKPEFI

[12] = tested on: Plasma; assay: Protein binding in human plasma; assay type: ADME, cell-free
[13] = Drug level in rat plasma at 30 mg/kg, ip after 0.5 hrs; assay type: ADME, organism-based; design: dose 30 mg/kg, route intraperitoneal; settings: read-out: Drug uptake
How it was run: (§4)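 Rats dosed 30 mg/kg ip. Plasma, brain and CSF levels measured at 0.5 h and 2.0 h and reported in nM.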

[14] = Drug level in rat brain at 30 mg/kg, ip after 0.5 hrs; assay type: ADME, organism-based; design: dose 30 mg/kg, route intraperitoneal; settings: read-out: Drug uptake; how it was run: as §4
[15] = Drug level in rat brain at 30 mg/kg, ip after 2 hrs; assay type: ADME, organism-based; design: dose 30 mg/kg, route intraperitoneal; settings: read-out: Drug uptake; how it was run: as §4
[16] = Drug level in rat cerebrospinal fluid at 30 mg/kg, ip after 2 hrs; assay type: ADME, organism-based; design: dose 30 mg/kg, route intraperitoneal; settings: read-out: Drug uptake; how it was run: as §4
[17] = target: ATP-dependent translocase ABCB1 (Homo sapiens, UniProt P08183); assay: as §1; how it was run: as §2
Chain of ATP-dependent translocase ABCB1 (P08183 whole entry): as the sequence (P08183 whole entry) above

[18] = Drug level in rat plasma at 30 mg/kg, ip after 2 hrs; assay type: ADME, organism-based; design: dose 30 mg/kg, route intraperitoneal; settings: read-out: Drug uptake; how it was run: as §4
[19] = target: T3, Neuropeptide S receptor; assay: Displacement of [125I]NPS from NPS receptor in rat brain superior coliculus after 30 mins; assay type: tissue-based
How it was run: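 Rat brain sections from vehicle-treated animals (25% HPB cyclodextrin/75% sterile water, ip), preincubated in vitro with titrated compound. Nonspecific binding from co-incubation with 2 µM unlabeled hNPS. 2–3 sections per concentration. Mean ± SEM.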

[20] = Drug level in rat cerebrospinal fluid at 30 mg/kg, ip after 0.5 hrs; assay type: ADME, organism-based; design: dose 30 mg/kg, route intraperitoneal; settings: read-out: Drug uptake; how it was run: as §4

| IC50 [1] [nM] | Papp [2] [×10⁻⁶ cm/s] | efflux ratio [3] | SMILES | further results |
| --- | --- | --- | --- | --- |
| 725 |  |  | CC(CCN1CCOCC1)N(Cc1cc2ccccc2n(C)c1=O)C(=O)C1CCCCC1 (configuration not stated) |  |
| 103 |  |  | CCC(CC)(CCN1CCOCC1)N(Cc1cc2ccccc2n(C)c1=O)C(=O)C1CCCCC1 |  |
| 326 |  |  | Cn1c(=O)c(CN(C(=O)C2CCCCC2)C(C)(C)CCN2CCCC2)cc2ccccc21 |  |
| 7 | 28 | 43 | CCC(C)(CCN1CCCCC1)N(Cc1cc2ccccc2n(C)c1=O)C(=O)C1CCCCC1 (racemic) | fraction unbound [4]: 0.11 |
| 1580 |  |  | CC(CCN1CCCC1)N(Cc1cc2ccccc2n(C)c1=O)C(=O)C1CCCCC1 (configuration not stated) |  |
| 398 |  |  | Cn1c(=O)c(CN(C(=O)C2CCCCC2)C2(CCN3CCOCC3)CCCCC2)cc2ccccc21 |  |
| 18 |  | 10.6 | CN1CCN(C2(CN(Cc3cc4ccccc4n(C)c3=O)C(=O)C3CCCCC3)CCCCC2)CC1 |  |
|  |  |  | CCC(C)(CCN1CCOCC1)N(Cc1cc2ccccc2n(C)c1=O)C(=O)C1CCCCC1 (single isomer, unassigned; enantiomer 1) [listing 1 of 2 here] | Activity [5]: Dose-dependent effect; Activity [6]: Dose-dependent effect; Activity [7]: Dose-dependent effect; Activity [8]: Active; Activity [9]: Active; Activity [10]: Active |
| 144 | 23 | 2 | Cn1c(=O)c(CN(C(=O)C2CCCCC2)C(C)(C)CCN2CCOCC2)cc2ccccc21 |  |
| 22 | 25 | 1.1 | CCC(C)(CCN1CCC(F)(F)CC1)N(Cc1cc2ccccc2n(C)c1=O)C(=O)C1CCCCC1 (racemic) | fraction unbound [4]: 0.03 |
| 31 | 25 | 36 | Cn1c(=O)c(CN(C(=O)C2CCCCC2)C(C)(C)CCN2CCCCC2)cc2ccccc21 |  |
| 14 | 33 | 2.6 | CCC(C)(CCN1CCC(F)CC1)N(Cc1cc2ccccc2n(C)c1=O)C(=O)C1CCCCC1 (racemic) |  |

| SMILES | IC50 [1] [nM] | Papp [2] [×10⁻⁶ cm/s] | efflux ratio [3] | further results |
| --- | --- | --- | --- | --- |
| CCC(C)(CCN1CCOCC1)N(Cc1cc2ccccc2n(C)c1=O)C(=O)C1CCCCC1 (single isomer, unassigned; enantiomer 2) | 785 |  |  |  |
| CCC(C)(CCN1CCOCC1)N(Cc1cc2ccccc2n(C)c1=O)C(=O)C1CCCCC1 (racemic) | 23 | 18 |  |  |
| CCC(C)(CCN1CCOCC1)N(Cc1cc2ccccc2n(C)c1=O)C(=O)C1CCCCC1 (single isomer, unassigned; enantiomer 1) [listing 2 of 2 here] | 10 |  |  | IC50 ([5]; 0.5 h): 130 nM; EC50 [11]: 1.3 nM; PPB [12]: 82%; concentration at 0.5 h [13]: 4340 nM; IC50 ([6]; 0.5 h): 570 nM; IC50 ([7]; 0.5 h): 380 nM; concentration at 0.5 h [14]: 1690 nM; concentration at 2 h [15]: 665 nM; concentration at 2 h [16]: 45 nM; permeability [17]: 36 ×10⁻⁶ cm/s; concentration at 2 h [18]: 2300 nM; IC50 [19]: 1.44 nM; concentration at 0.5 h [20]: 101 nM |
